In brackets after ≈: the same amount, converted by molar mass.
Assays:
Format in all cases: functional
Candida albicans [1] = test: Antifungal activity against Candida albicans JLC 30364 by broth microdilution method
Outline: (§1)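 MICs were determined by broth microdilution following NCCLS guidelines (M38-P for filamentous fungi). The panel covered four yeast species and two Aspergillus species, with two strains per species. Itraconazole served as positive control.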

Cryptococcus neoformans [2] = test: Antifungal activity against Cryptococcus neoformans JLC 50122 by broth microdilution method; outline: as §1
Aspergillus fumigatus [3] = test: Antifungal activity against Aspergillus fumigatus JLC 30883 by broth microdilution method; outline: as §1
Aspergillus flavus [4] = test: Antifungal activity against Aspergillus flavus JLC 30784 by broth microdilution method; outline: as §1
Pichia kudriavzevii [5] = test: Antifungal activity against Candida krusei JLC 30366 by broth microdilution method; outline: as §1
Aspergillus fumigatus [6] = test: Antifungal activity against Aspergillus fumigatus JLC 30506 by broth microdilution method; outline: as §1
Candida parapsilosis [7] = test: Antifungal activity against Candida parapsilosis JLC 30365 by broth microdilution method; conditions: Lodderomyces parapsilosis; outline: as §1
Aspergillus flavus [8] = test: Antifungal activity against Aspergillus flavus JLC 40437 by broth microdilution method; outline: as §1
Candida parapsilosis [9] = test: Antifungal activity against Candida parapsilosis JLC 30275 by broth microdilution method; conditions: Lodderomyces parapsilosis; outline: as §1
Candida albicans [10] = test: Antifungal activity against Candida albicans JLC 31374 by broth microdilution method; outline: as §1
Cryptococcus neoformans [11] = test: Antifungal activity against Cryptococcus neoformans JLC 50123 by broth microdilution method; outline: as §1
Pichia kudriavzevii [12] = test: Antifungal activity against Candida krusei JLC 30386 by broth microdilution method; outline: as §1

MIC (Candida albicans [1]) [µg/mL]	MIC (Cryptococcus neoformans [2]) [µg/mL]	MIC (Aspergillus fumigatus [3]) [µg/mL]	MIC (Aspergillus flavus [4]) [µg/mL]	MIC (Pichia kudriavzevii [5]) [µg/mL]	MIC (Aspergillus fumigatus [6]) [µg/mL]	MIC (Candida parapsilosis [7]) [µg/mL]	MIC (Aspergillus flavus [8]) [µg/mL]	MIC (Candida parapsilosis [9]) [µg/mL]	MIC (Candida albicans [10]) [µg/mL]	MIC (Cryptococcus neoformans [11]) [µg/mL]	MIC (Pichia kudriavzevii [12]) [µg/mL]	Compound
< 0.0625	< 0.0625	1 (≈ 1.48 µM)	0.25 (≈ 0.37 µM)	0.0625 (≈ 0.0925 µM)	1 (≈ 1.48 µM)	0.0625 (≈ 0.0925 µM)	0.25 (≈ 0.37 µM)	0.0625 (≈ 0.0925 µM)	< 0.0625	< 0.0625	0.0625 (≈ 0.0925 µM)	O=c1n(-c2ccc(N3CCN(c4ccc(OC[C@H]5CO[C@](Cn6cncn6)(c6ccc(F)cc6F)O5)cc4)CC3)nc2)cnn1CCCO
< 0.0038	0.5 (≈ 0.742 µM)	0.0625 (≈ 0.0928 µM)	0.25 (≈ 0.371 µM)	0.125 (≈ 0.186 µM)	0.0625 (≈ 0.0928 µM)	0.25 (≈ 0.371 µM)	0.25 (≈ 0.371 µM)	0.25 (≈ 0.371 µM)	< 0.0038	0.5 (≈ 0.742 µM)	0.125 (≈ 0.186 µM)	CCC(C)n1ncn(-c2ccc(N3CCN(c4ccc(OC[C@H]5CO[C@](Cn6cncn6)(c6ccc(F)cc6F)O5)cc4)CC3)nc2)c1=O (some centres not stated)
< 0.0038	0.25 (≈ 0.353 µM)	0.125 (≈ 0.177 µM)	0.25 (≈ 0.353 µM)	0.5 (≈ 0.706 µM)	0.125 (≈ 0.177 µM)	0.25 (≈ 0.353 µM)	0.25 (≈ 0.353 µM)	0.25 (≈ 0.353 µM)	< 0.0038	0.25 (≈ 0.353 µM)	0.5 (≈ 0.706 µM)	O=c1n(-c2ccc(N3CCN(c4ccc(OC[C@H]5CO[C@](Cn6cncn6)(c6ccc(F)cc6F)O5)cc4)CC3)nc2)cnn1Cc1ccccc1
0.0625 (≈ 0.0888 µM)	0.125 (≈ 0.178 µM)	0.125 (≈ 0.178 µM)	0.125 (≈ 0.178 µM)	0.25 (≈ 0.355 µM)	0.125 (≈ 0.178 µM)	0.5 (≈ 0.71 µM)	0.125 (≈ 0.178 µM)	0.5 (≈ 0.71 µM)	0.0625 (≈ 0.0888 µM)	0.125 (≈ 0.178 µM)	0.25 (≈ 0.355 µM)	CC(C)(CO)Cn1ncn(-c2ccc(N3CCN(c4ccc(OC[C@H]5CO[C@](Cn6cncn6)(c6ccc(F)cc6F)O5)cc4)CC3)nc2)c1=O
0.0625 (≈ 0.0906 µM)	0.0625 (≈ 0.0906 µM)	> 32	> 0.5	0.125 (≈ 0.181 µM)	> 32	2 (≈ 2.9 µM)	> 0.5		0.0625 (≈ 0.0906 µM)	0.0625 (≈ 0.0906 µM)	0.125 (≈ 0.181 µM)	CC(CO)Cn1ncn(-c2ccc(N3CCN(c4ccc(OC[C@H]5CO[C@](Cn6cncn6)(c6ccc(F)cc6F)O5)cc4)CC3)nc2)c1=O (some centres not stated)
< 0.0625	< 0.0625	1 (≈ 1.48 µM)	0.25 (≈ 0.37 µM)	> 2	1 (≈ 1.48 µM)	< 0.0625	0.25 (≈ 0.37 µM)	< 0.0625	< 0.0625	< 0.0625	> 2	CC(CO)n1ncn(-c2ccc(N3CCN(c4ccc(OC[C@H]5CO[C@](Cn6cncn6)(c6ccc(F)cc6F)O5)cc4)CC3)nc2)c1=O (some centres not stated)
< 0.0625	0.0625 (≈ 0.0906 µM)	4 (≈ 5.8 µM)	4 (≈ 5.8 µM)	2 (≈ 2.9 µM)	4 (≈ 5.8 µM)	< 0.0625	4 (≈ 5.8 µM)	< 0.0625	< 0.0625	0.0625 (≈ 0.0906 µM)	2 (≈ 2.9 µM)	CC(CCO)n1ncn(-c2ccc(N3CCN(c4ccc(OC[C@H]5CO[C@](Cn6cncn6)(c6ccc(F)cc6F)O5)cc4)CC3)nc2)c1=O (some centres not stated)
0.03 (≈ 0.0445 µM)	1 (≈ 1.48 µM)	0.5 (≈ 0.742 µM)	0.5 (≈ 0.742 µM)	0.0625 (≈ 0.0928 µM)	0.5 (≈ 0.742 µM)	0.5 (≈ 0.742 µM)	0.5 (≈ 0.742 µM)	0.5 (≈ 0.742 µM)	0.03 (≈ 0.0445 µM)	1 (≈ 1.48 µM)	0.0625 (≈ 0.0928 µM)	CCC(C)n1ncn(-c2ccc(N3CCN(c4ccc(OC[C@H]5CO[C@](Cn6cncn6)(c6ccc(F)cc6F)O5)cc4)CC3)cn2)c1=O (some centres not stated)
0.015 (≈ 0.0223 µM)	0.25 (≈ 0.371 µM)	0.125 (≈ 0.186 µM)	0.0625 (≈ 0.0928 µM)	0.125 (≈ 0.186 µM)	0.125 (≈ 0.186 µM)	0.25 (≈ 0.371 µM)	0.0625 (≈ 0.0928 µM)	0.25 (≈ 0.371 µM)	0.015 (≈ 0.0223 µM)	0.25 (≈ 0.371 µM)	0.125 (≈ 0.186 µM)	CC(C)Cn1ncn(-c2ccc(N3CCN(c4ccc(OC[C@H]5CO[C@](Cn6cncn6)(c6ccc(F)cc6F)O5)cc4)CC3)cn2)c1=O
